# Source: ChEMBL document CHEMBL3817823 (J Med Chem, 2016)
# The source made the active and inactive calls. The rule behind the calls is not given here.
# Tests used:
# KYSE-150 [1] = experiment: Antitumor activity against human KYSE-150 cells xenografted in BALB/c mouse assessed as reduction in tumor weight at 500 mg/kg, po administered qd in presence of doxorubicin relative to control; format: functional, organism-based
# How it was run: (§1)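 Mice carrying subcutaneous KYSE-150 xenografts; dosing began day 4 after inoculation. Arms: vehicle (Solutol/ethanol/water 1:1:8 iv qd, plus saline iv once at day 4), inhibitor 500 mg/kg po qd, doxorubicin 10 mg/kg iv once at day 4, or the combination. Tumor area tracked (mean ± SEM); final tumor weight gives T/C; Dunn's method versus vehicle.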
# [2] = target: Protein N-lysine methyltransferase METTL21D (Homo sapiens) (UniProt Q9H867); experiment: Inhibition of METTL21D (unknown origin) at 1 to 50 uM by TCA precipitation assay
# U2OS = experiment: Potentiation of doxorubicin-induced apoptosis in human U2OS cells assessed as caspase 3/7 activation up to 20 uM after 2 days by […]; format: functional, cell-based
# [3] = target: Protein arginine N-methyltransferase 7 (Homo sapiens) (UniProt Q9NVM4); experiment: Inhibition of PRMT7 (unknown origin) at 1 to 50 uM by scintillation proximity assay
# KYSE-150 cell line [4] = experiment: Potentiation of doxorubicin-induced apoptosis in human KYSE-150 cells assessed as caspase 3/7 activation up to 20 uM after 2 days by […]; format: functional, cell-based
# [5] = target: Histone-lysine N-methyltransferase SETD2 (Homo sapiens) (UniProt Q9BYW2); experiment: Inhibition of SETD2 (unknown origin) at 1 to 50 uM by scintillation proximity assay
# Histone-lysine N-methyltransferase SETD2 (Homo sapiens), sequence (Q9BYW2 whole entry): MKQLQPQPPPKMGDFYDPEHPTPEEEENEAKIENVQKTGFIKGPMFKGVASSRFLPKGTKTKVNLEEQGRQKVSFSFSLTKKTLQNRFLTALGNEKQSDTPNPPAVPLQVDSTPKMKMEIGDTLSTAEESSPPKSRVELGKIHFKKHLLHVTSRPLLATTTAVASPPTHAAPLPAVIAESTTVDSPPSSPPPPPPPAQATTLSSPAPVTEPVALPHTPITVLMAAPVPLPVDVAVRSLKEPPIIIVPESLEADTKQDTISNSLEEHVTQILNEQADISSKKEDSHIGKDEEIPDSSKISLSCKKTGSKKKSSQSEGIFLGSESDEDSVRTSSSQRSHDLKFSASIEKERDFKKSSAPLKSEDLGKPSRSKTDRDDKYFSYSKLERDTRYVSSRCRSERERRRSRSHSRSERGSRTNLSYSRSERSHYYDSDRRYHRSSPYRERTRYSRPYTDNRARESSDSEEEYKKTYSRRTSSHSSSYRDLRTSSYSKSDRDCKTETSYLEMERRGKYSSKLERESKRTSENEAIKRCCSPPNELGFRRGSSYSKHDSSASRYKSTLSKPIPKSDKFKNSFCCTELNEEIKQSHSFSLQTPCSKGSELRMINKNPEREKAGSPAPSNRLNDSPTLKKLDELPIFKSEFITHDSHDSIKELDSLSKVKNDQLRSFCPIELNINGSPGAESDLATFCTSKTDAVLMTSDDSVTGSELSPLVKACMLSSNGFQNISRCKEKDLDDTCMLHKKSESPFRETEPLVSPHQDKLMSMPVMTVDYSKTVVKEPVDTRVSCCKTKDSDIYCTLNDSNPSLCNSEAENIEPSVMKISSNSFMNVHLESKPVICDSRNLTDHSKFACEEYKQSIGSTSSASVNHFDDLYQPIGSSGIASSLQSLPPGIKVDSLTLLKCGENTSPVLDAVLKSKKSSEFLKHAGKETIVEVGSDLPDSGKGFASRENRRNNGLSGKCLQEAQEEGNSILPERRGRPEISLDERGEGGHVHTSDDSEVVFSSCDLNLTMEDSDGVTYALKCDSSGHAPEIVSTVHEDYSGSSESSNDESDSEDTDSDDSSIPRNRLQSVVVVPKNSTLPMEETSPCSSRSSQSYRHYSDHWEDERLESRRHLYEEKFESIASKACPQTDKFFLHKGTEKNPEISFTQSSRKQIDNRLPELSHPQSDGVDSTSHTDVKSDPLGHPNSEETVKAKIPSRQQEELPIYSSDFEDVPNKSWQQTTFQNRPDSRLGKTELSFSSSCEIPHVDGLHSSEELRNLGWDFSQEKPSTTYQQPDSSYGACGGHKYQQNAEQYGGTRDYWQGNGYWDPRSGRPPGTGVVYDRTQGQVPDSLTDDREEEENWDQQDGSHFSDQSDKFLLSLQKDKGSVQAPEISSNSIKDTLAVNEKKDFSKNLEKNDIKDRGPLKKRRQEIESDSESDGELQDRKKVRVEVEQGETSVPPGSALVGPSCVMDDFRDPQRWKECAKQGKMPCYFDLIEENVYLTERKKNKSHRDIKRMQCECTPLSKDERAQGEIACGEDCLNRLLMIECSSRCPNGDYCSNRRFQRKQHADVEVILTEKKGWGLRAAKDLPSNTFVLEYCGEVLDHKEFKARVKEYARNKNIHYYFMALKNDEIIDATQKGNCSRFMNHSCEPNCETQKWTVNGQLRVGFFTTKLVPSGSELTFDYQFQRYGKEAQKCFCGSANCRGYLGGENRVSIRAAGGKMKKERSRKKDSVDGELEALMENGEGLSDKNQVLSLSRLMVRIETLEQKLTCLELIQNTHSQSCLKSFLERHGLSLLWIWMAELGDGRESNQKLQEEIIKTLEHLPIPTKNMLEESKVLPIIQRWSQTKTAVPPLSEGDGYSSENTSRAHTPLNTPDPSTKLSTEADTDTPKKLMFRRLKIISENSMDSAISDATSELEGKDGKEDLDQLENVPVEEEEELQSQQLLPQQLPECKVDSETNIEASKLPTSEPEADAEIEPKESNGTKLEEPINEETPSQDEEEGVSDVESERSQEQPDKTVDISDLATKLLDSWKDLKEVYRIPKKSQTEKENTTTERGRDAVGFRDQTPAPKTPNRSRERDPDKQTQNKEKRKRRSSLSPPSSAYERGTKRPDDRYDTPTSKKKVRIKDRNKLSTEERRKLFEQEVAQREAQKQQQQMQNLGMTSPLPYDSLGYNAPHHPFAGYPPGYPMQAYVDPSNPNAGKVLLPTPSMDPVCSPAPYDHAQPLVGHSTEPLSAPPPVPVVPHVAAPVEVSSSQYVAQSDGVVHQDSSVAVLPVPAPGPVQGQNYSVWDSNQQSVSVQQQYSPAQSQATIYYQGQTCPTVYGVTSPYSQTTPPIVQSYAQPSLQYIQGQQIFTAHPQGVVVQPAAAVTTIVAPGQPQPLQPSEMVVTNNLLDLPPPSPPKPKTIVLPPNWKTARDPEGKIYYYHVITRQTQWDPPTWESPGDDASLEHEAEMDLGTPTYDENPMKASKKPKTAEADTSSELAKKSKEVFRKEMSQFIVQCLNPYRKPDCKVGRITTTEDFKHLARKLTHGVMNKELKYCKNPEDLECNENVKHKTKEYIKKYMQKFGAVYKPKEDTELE
# Mus musculus [6] = experiment: Time>IC50 for cellular methylation in BALB/c mouse at 10 mg/kg, po qd
# How it was run: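 Mice were dosed orally once daily at 10–100 mg/kg. Time at steady state with unbound exposure covering the cellular In-Cell Western AHNAK methylation IC50 was estimated.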
# [7] = Oral bioavailability in rat at 0.8 mg/kg by LC-MS/MS analysis; format: ADME, organism-based; conditions: in vivo
# A2780 = experiment: Potentiation of doxorubicin-induced apoptosis in human A2780 cells assessed as caspase 3/7 activation up to 20 uM after 2 days by […]; format: functional, cell-based
# [8] = target: Histone-lysine N-methyltransferase EHMT2 (Homo sapiens) (UniProt Q96KQ7); experiment: Inhibition of G9A (unknown origin) at 1 to 50 uM by scintillation proximity assay
# [9] = target: DNMT3B-DNMT3L complex (Homo sapiens) (UniProt Q9UBC3+Q9UJW3); experiment: Inhibition of DNMT3B/3L (unknown origin) at 1 to 50 uM by TCA precipitation assay; format: protein-complex assay
# KYSE-150 [10] = experiment: Antitumor activity against human KYSE-150 cells xenografted in BALB/c mouse assessed as reduction in tumor area at 500 mg/kg, po administered qd in presence of doxorubicin relative to control; format: functional, organism-based; how it was run: as §1
# [11] = target: Histone-lysine N-methyltransferase, H3 lysine-79 specific (Homo sapiens) (UniProt Q8TEK3); experiment: Inhibition of DOT1L (unknown origin) at 1 to 50 uM by TCA precipitation assay
# [12] = target: Protein N-lysine methyltransferase METTL21A (Homo sapiens) (UniProt Q8WXB1); experiment: Inhibition of METTL21A (unknown origin) at 1 to 50 uM by TCA precipitation assay
# [13] = target: N-lysine methyltransferase KMT5A (Homo sapiens) (UniProt Q9NQR1); experiment: Inhibition of SETD8 (unknown origin) at 1 to 50 uM by scintillation proximity assay
# [14] = target: Histone-lysine N-methyltransferase SUV39H2 (Homo sapiens) (UniProt Q9H5I1); experiment: Inhibition of SUV39H2 (unknown origin) at 1 to 50 uM by scintillation proximity assay
# [15] = target: Histone-lysine N-methyltransferase EHMT1 (Homo sapiens) (UniProt Q9H9B1); experiment: Inhibition of EHMT1 (unknown origin) at 1 to 50 uM by scintillation proximity assay
# KYSE-150 cell line [16] = experiment: Induction of apoptosis in human KYSE-150 cells assessed as caspase 3/7 activation up to 20 uM after 2 days by […]; format: functional, cell-based
# [17] = target: Protein arginine N-methyltransferase 8 (Homo sapiens) (UniProt Q9NR22); experiment: Inhibition of PRMT8 (unknown origin) at 1 to 50 uM by scintillation proximity assay
# Mus musculus [18] = experiment: Toxicity in human KYSE-150 cells xenografted BALB/c mouse assessed as body weight loss at 500 mg/kg, po administered qd in presence of doxorubicin relative to control; format: organism-based; conditions: in vivo
# How it was run: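 Mice bore subcutaneous KYSE-150-derived tumor xenografts; dosing began day 4 after inoculation. Groups: vehicle (Solutol/ethanol/water 1:1:8 iv qd plus saline iv at day 4); compound 500 mg/kg po qd; doxorubicin 10 mg/kg iv once at day 4; combination. Treatment-related body weight loss was recorded.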
# [19] = target: DNA (cytosine-5)-methyltransferase 1 (Homo sapiens) (UniProt P26358); experiment: Inhibition of DNMT1 (unknown origin) at 1 to 50 uM by scintillation proximity assay
# DNA (cytosine-5)-methyltransferase 1 (Homo sapiens), sequence (P26358 whole entry): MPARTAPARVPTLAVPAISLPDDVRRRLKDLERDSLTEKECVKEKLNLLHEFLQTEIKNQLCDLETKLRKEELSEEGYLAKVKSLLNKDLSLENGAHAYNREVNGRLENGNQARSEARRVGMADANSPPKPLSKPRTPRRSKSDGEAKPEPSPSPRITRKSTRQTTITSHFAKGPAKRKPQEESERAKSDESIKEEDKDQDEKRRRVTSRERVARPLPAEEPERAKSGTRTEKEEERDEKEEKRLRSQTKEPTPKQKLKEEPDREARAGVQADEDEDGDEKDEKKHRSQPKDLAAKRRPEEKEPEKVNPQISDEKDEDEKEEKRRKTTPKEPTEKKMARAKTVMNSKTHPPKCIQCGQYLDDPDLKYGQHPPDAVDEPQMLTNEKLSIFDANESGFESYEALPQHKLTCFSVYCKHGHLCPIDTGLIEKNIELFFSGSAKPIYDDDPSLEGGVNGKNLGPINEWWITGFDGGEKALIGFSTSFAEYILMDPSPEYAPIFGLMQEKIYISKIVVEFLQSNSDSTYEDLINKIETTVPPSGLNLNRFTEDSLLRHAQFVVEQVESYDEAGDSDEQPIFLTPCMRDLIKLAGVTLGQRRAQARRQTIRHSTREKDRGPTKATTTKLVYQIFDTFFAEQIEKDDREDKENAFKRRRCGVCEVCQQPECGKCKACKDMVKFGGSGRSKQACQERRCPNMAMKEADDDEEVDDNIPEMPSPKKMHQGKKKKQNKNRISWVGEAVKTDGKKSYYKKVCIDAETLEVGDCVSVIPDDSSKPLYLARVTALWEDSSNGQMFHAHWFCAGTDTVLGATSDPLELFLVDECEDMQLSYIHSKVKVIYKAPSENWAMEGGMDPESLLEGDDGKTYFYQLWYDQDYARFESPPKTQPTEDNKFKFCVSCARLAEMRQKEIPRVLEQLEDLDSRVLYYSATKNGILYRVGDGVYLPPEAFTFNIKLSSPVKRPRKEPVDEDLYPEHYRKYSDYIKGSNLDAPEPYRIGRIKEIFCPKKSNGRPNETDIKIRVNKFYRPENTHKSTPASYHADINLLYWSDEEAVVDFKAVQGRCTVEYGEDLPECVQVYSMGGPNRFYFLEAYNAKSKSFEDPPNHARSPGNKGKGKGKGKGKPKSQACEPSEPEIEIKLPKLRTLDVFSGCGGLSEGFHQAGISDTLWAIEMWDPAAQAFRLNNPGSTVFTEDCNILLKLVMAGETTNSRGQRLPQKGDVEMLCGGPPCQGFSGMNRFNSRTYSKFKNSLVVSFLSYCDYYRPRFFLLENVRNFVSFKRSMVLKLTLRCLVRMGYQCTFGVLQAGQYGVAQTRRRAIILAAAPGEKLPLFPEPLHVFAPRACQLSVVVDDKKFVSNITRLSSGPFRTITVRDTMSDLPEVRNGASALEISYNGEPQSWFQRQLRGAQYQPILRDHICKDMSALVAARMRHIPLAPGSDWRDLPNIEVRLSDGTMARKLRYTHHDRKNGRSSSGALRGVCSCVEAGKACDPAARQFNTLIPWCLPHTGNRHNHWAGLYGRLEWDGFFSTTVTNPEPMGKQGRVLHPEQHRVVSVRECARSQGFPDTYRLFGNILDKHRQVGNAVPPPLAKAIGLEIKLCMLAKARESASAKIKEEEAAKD
# [20] = target: Histone-lysine N-methyltransferase NSD2 (Homo sapiens) (UniProt O96028); experiment: Inhibition of NSD2 (unknown origin) at 1 to 50 uM by TCA precipitation assay
# [21] = target: Histone-lysine N-methyltransferase PRDM9 (Homo sapiens) (UniProt Q9NQV7); experiment: Inhibition of PRDM9 (unknown origin) at 1 to 50 uM by scintillation proximity assay
# Histone-lysine N-methyltransferase PRDM9 (Homo sapiens), sequence (Q9NQV7 whole entry): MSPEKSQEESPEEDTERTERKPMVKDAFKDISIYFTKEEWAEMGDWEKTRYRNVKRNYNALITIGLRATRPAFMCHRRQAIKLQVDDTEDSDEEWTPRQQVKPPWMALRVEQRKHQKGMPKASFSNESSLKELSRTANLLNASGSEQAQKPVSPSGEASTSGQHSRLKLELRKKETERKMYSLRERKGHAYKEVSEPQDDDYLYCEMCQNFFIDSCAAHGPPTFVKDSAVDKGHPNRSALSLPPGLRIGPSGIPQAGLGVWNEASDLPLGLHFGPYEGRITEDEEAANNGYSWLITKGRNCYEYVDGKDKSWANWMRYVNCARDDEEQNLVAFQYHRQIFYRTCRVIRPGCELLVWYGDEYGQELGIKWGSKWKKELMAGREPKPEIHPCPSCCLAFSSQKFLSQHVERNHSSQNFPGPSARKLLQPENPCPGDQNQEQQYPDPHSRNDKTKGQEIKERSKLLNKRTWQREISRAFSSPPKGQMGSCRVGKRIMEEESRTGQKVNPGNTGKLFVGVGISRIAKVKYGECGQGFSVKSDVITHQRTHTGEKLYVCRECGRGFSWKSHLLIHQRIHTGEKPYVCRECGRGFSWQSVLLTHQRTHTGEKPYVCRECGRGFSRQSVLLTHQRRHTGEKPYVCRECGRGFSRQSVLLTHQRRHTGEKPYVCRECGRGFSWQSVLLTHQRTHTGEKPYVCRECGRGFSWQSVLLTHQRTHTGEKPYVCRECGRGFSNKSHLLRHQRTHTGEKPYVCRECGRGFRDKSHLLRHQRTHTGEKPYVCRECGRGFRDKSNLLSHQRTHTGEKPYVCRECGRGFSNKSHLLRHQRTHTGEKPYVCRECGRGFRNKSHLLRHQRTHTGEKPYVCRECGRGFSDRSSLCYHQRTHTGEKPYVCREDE
# Mus musculus [22] = experiment: In vivo inhibition of SMYD2 expressed in human KYSE-150 cells xenografted in BALB/c nude mouse assessed as suppression of AHNAK methylation at 30 to 100 mg/kg, po administered qd for 3 days by dot-blot analysis; format: functional, organism-based
# How it was run: (§2)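 Mice with subcutaneous KYSE-150 tumor xenografts dosed orally once daily for 3 days (vehicle PEG 400/water 8:2), n = 12 per group; tumors then harvested and AHNAK methylation measured ex vivo by dot blot with SY46 antibody; group means ± SD, Student's t test versus vehicle.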
# [23] = Oral bioavailability in rat by LC/MS/MS analysis; format: ADME, organism-based; conditions: in vivo
# [24] = target: Histone-lysine N-methyltransferase KMT5C (Homo sapiens) (UniProt Q86Y97); experiment: Inhibition of SUV420H2 (unknown origin) at 1 to 50 uM by scintillation proximity assay
# [25] = target: Histone-lysine N-methyltransferase ASH1L (Homo sapiens) (UniProt Q9NR48); experiment: Inhibition of ASH1L (unknown origin) at 1 to 50 uM by TCA precipitation assay
# KYSE-150 [26] = experiment: Antitumor activity against human KYSE-150 cells xenografted in BALB/c mouse assessed as reduction in tumor weight at 10 mg/kg, iv administered once at day 4 relative to control; format: functional, organism-based; how it was run: as §1
# [27] = Aqueous solubility of the compound; format: physicochemical; conditions: buffer
# Mus musculus [28] = experiment: In vivo inhibition of SMYD2 expressed in human KYSE-150 cells xenografted in BALB/c nude mouse assessed as suppression of AHNAK methylation at 30 mg/kg, po administered qd for 3 days by dot-blot analysis relative to untreated control; format: functional; how it was run: as §2
# KYSE-150 [29] = experiment: Antitumor activity against human KYSE-150 cells xenografted in BALB/c mouse assessed as reduction in tumor area at 500 mg/kg, po administered qd relative to control; format: functional, organism-based; how it was run: as §1
smiles,measurement,setting,value
CCN(C(=O)CO)[C@H]1CN(/C(=N\C#N)Nc2cccc(OC(F)F)c2)N=C1c1ccc(Cl)c(Cl)c1,Activity,KYSE-150 [1],Active
same,inhibition,[2],inactive
same,Activity,U2OS,Active
same,inhibition,[3],inactive
same,Activity,KYSE-150 cell line [4],Active
same,inhibition,[5],inactive
same,Time,Mus musculus [6],9 h
same,bioavailability,[7],24%
same,Activity,A2780,Active
same,inhibition,[8],inactive
same,inhibition,[9],inactive
same,Activity,KYSE-150 [10],Active
same,inhibition,[11],inactive
same,inhibition,[12],inactive
same,inhibition,[13],inactive
same,inhibition,[14],inactive
same,inhibition,[15],inactive
same,Activity,KYSE-150 cell line [16],inactive
same,inhibition,[17],inactive
same,Activity,Mus musculus [18],Non-toxic
same,inhibition,[19],inactive
same,inhibition,[20],inactive
same,inhibition,[21],inactive
same,inhibition,Mus musculus [22],Active
same,bioavailability,[23],24%
same,inhibition,[24],inactive
same,inhibition,[25],inactive
same,Activity,KYSE-150 [26],Active
same,solubility,[27],20 µg/mL
same,T/C,Mus musculus [28],0.71
same,Activity,KYSE-150 [29],inactive
